This passage reports folding enthalpy and Tm results from the array DNA melting data of Ke et al. (doi:10.1101/2024.01.08.574731).

A short description of series [1]: folding enthalpy; higher = less favourable; fluorescence melt of hairpins on a sequencing array, two-state fit. The following applies: sodium 0.088 M. The method, boiled down:
(§1)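 Melting temperature and folding enthalpy were derived from bootstrapped two-state fits. The fitted temperatures were raised by 9.35 °C to agree with UV melts, and four replicates were combined by inverse variance. The underlying data were Cy3 fluorescence images of library hairpins, with annealed Cy3 and quencher oligos, on a sequenced MiSeq flow cell in 50 mM Na-HEPES pH 8.0, 25 mM NaCl, taken in 2.5 °C steps up to 60 °C, normalised to pre-quench Cy3 and to control constructs.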

Series [2] in a line: melting temperature; fluorescence melt of hairpins on a sequencing array, two-state fit, raised by 9.35 °C to match UV melts. The following applies: sodium 0.088 M. The method in brief: as §1

Consider GGGGCCGAAAGGCAGCCC ((((((....)))..))), for which the folding enthalpy in series [1] was -14.6 kcal/mol. The Tm in series [2] was 54 °C.

With GGGGCCTCGAAAGAGCCC (((..(((....)))))), the folding enthalpy in series [1] is -23.8 kcal/mol. Besides, the Tm in series [2] amounted to 56.8 °C.

For the sequence GGGGCTGGAAACAGTCCC (((.(((....))).))), the folding enthalpy in series [1] is -50.6 kcal/mol. For the same sequence, the Tm in series [2] was 59.1 °C.

For the sequence GGGGGAGGAAACTCCCTC (.(((((....))))).), the folding enthalpy in series [1] was -19.3 kcal/mol. The Tm in series [2] amounted to 54.6 °C.

For GGGGGAGGAAACTCCTCC ((.((((....)))).)), in series [1], the folding enthalpy was -22 kcal/mol. In addition, the Tm in series [2] is 53.4 °C.

For the sequence GGGGGTACGAAAGTACCC (((..(((....)))))), in series [1], the folding enthalpy is -8.56 kcal/mol. Moreover, the Tm in series [2] turned out to be 63.4 °C.

As for GGGGGTCGAAAGACACCC (((.(((....))).))), the folding enthalpy in series [1] was -35.5 kcal/mol. In series [2], the Tm was determined as 67.4 °C.

As for GGGGGTGGAAACGCCCTC (.(((.(....).))).), the folding enthalpy in series [1] is -28 kcal/mol. Further, the Tm in series [2] is 59.5 °C.

For GGGGGTGGAAACGCCTCC ((.((.(....).)).)), in series [1], the folding enthalpy is -23.7 kcal/mol. For the same sequence, in series [2], the Tm came out at 49.7 °C.

GGGGGTGGAAACGTCCCC ((((..(....)..)))): the folding enthalpy in series [1] was -26.2 kcal/mol. Also, the Tm in series [2] was found to be 48.7 °C.

In the case of GGGGTAGGAAACTATCCC (((.(((....))).))), the folding enthalpy in series [1] was -38.4 kcal/mol. Also, the Tm in series [2] was found to be 48.9 °C.

In the case of GGGGTAGGAAACTGCCTC (.((.((....)).)).), the folding enthalpy in series [1] was -25.1 kcal/mol. Further, the Tm in series [2] amounted to 38 °C.

As for GGGGTCCGAAAGGATCCC (((.(((....))).))), the folding enthalpy in series [1] was -36 kcal/mol. The Tm in series [2] turned out to be 67.9 °C.

On to GGGGTCGAAAGACATCCC ((((((....)))..))), for which, in series [1], the folding enthalpy is -17.1 kcal/mol. Also, the Tm in series [2] was 46.5 °C.

On to GGGGTCGAAAGACCTCCC ((((((....)))..))), for which the folding enthalpy in series [1] is -11.7 kcal/mol. Moreover, the Tm in series [2] amounted to 51.4 °C.

As for GGGGTCGAAAGACTGCCC ((((((....)))..))), the folding enthalpy in series [1] is -16.2 kcal/mol. The Tm in series [2] amounted to 41.5 °C.

On to GGGGTGCCGAAAGGCCCC (((..(((....)))))), for which the folding enthalpy in series [1] was -14.6 kcal/mol. The Tm in series [2] was 65 °C.

Turning to GGGGTGGCGAAAGCCCCC (((..(((....)))))), the folding enthalpy in series [1] is -14.2 kcal/mol. The Tm in series [2] is 62.9 °C.

GGGGTTGAAAAACCCC ((((((....)))))): the folding enthalpy in series [1] was -34.5 kcal/mol. Besides, the Tm in series [2] was 66.7 °C.

On to GGGGTTGGAAACAACCTC (.(((((....))))).), for which, in series [1], the folding enthalpy is -31.5 kcal/mol. Besides, in series [2], the Tm is 52.5 °C.

Regarding GGGTAAACGAAAGTTCCC (((..(((....)))))), the folding enthalpy in series [1] was -20.7 kcal/mol. Moreover, the Tm in series [2] was found to be 39.8 °C.

Consider GGGTAACGAAAGTTTCCC (((.(((....))).))), for which the folding enthalpy in series [1] was -43 kcal/mol. Further, the Tm in series [2] is 50.3 °C.

Consider GGGTAAGAAATTACCC ((((((....)))))), for which the folding enthalpy in series [1] is -27.4 kcal/mol. For the same sequence, the Tm in series [2] was 50.9 °C.

On to GGGTAATCGAAAGATCCC (((..(((....)))))), for which the folding enthalpy in series [1] is -25 kcal/mol. The Tm in series [2] amounted to 35.9 °C.

Consider GGGTACCGAAAGGTGCCC (((.(((....))).))), for which, in series [1], the folding enthalpy is -29.2 kcal/mol. Further, the Tm in series [2] is 68.7 °C.

For GGGTACGAAAGTAAGCCC ((((((....)))..))), the folding enthalpy in series [1] was -20.7 kcal/mol. Also, the Tm in series [2] came to 40.7 °C.

For the sequence GGGTAGCGAAAGCTGCCC (((.(((....))).))), in series [1], the folding enthalpy was -33.5 kcal/mol. For the same sequence, the Tm in series [2] came out at 69.2 °C.

As to GGGTAGGCGAAAGCCCCC (((..(((....)))))), the folding enthalpy in series [1] was -16.9 kcal/mol. In series [2], the Tm worked out at 53 °C.

As to GGGTAGGGAAACCTACTC (.(((((....))))).), the folding enthalpy in series [1] was -18.7 kcal/mol. Also, in series [2], the Tm amounted to 44.6 °C.

In the case of GGGTAGGGAAACCTGCTC (.(.(((....))).).), the folding enthalpy in series [1] was -14.8 kcal/mol. In series [2], the Tm stood at 36.5 °C.

For GGGTAGGGAAACCTGTCC ((..(((....)))..)), the folding enthalpy in series [1] is -17.2 kcal/mol. Moreover, the Tm in series [2] worked out at 32.3 °C.

On to GGGTAGGGAAACTTGCCC (((.(.(....).).))), for which, in series [1], the folding enthalpy was -20.4 kcal/mol. In series [2], the Tm is 35.6 °C.

Regarding GGGTATCGAAAGATCCC (((.(((....)))))), in series [1], the folding enthalpy was -30.6 kcal/mol. Moreover, in series [2], the Tm was 49.7 °C.

As for GGGTATGGAAACGTACTC (.(((.(....).))).), the folding enthalpy in series [1] was -13.4 kcal/mol. The Tm in series [2] turned out to be 30.7 °C.

For GGGTCAACGAAAGTTCCC (((..(((....)))))), in series [1], the folding enthalpy was -18.8 kcal/mol. In addition, the Tm in series [2] was 34.7 °C.

GGGTCAGCGAAAGCTCCC (((..(((....)))))): the folding enthalpy in series [1] was -17.7 kcal/mol. For the same sequence, the Tm in series [2] is 42.7 °C.

As for GGGTCCACGAAAGTGCCC (((..(((....)))))), the folding enthalpy in series [1] was -17.9 kcal/mol. Also, the Tm in series [2] is 40.8 °C.
